Measurements reported in ChEMBL document CHEMBL3046000, “Design and synthesis of 1-(benzothiazol-5-yl)-1H-1,2,4-triazol-5-ones as protoporphyrinogen oxidase inhibitors” (Bioorg Med Chem, 2013).

What was measured:
[1] = Phytotoxicity against 4-leaf stage Triticum aestivum (wheat) plants assessed as plant growth inhibition at 150 g ai/ha applied through spraying measured 30 days after compound treatment under greenhouse conditions; type: organism-based; settings: in vivo, read-out: GI
[2] = Phytotoxicity against four-leaf stage Brassica napus (oilseed rape) plants assessed as plant growth inhibition at 150 g ai/ha applied through spraying measured 30 days after compound treatment under greenhouse conditions; type: organism-based; settings: in vivo, read-out: GI
[3] = Phytotoxicity against four-leaf stage Zea mays cv. Anjou (maize) plants assessed as plant growth inhibition at 150 g ai/ha applied through spraying measured 30 days after compound treatment under greenhouse conditions; type: organism-based; settings: in vivo, read-out: GI
[4] = Phytotoxicity against four-leaf stage Gossypium hirsutum (cotton) plants assessed as plant growth inhibition at 150 g ai/ha applied through spraying measured 30 days after compound treatment under greenhouse conditions; type: organism-based; settings: in vivo, read-out: GI
[5] = Phytotoxicity against 4-leaf stage Glycine max (soybean) plants assessed as plant growth inhibition at 150 g ai/ha applied through spraying measured 30 days after compound treatment under greenhouse conditions; type: organism-based; settings: in vivo, read-out: GI
[6] = Phytotoxicity against four-leaf stage Oryza sativa (rice) plants assessed as plant growth inhibition at 150 g ai/ha applied through spraying measured 30 days after compound treatment under greenhouse conditions; type: organism-based; settings: in vivo, read-out: GI
[7] = Phytotoxicity against 4-leaf stage Glycine max (soybean) plants assessed as plant growth inhibition at 75 g ai/ha applied through spraying measured 30 days after compound treatment under greenhouse conditions; type: organism-based; settings: in vivo, read-out: GI
[8] = tested on: Chenopodium album; assay: Post-emergence herbicidal activity against Chenopodium album seedlings assessed as plant growth inhibition at 75 g ai/ha measured 15 days after compound treatment under greenhouse conditions; type: functional; settings: 360 h, read-out: GI
[9] = tested on: Chenopodium album; assay: Post-emergence herbicidal activity against Chenopodium album seedlings assessed as plant growth inhibition at 37.5 g ai/ha measured 15 days after compound treatment under greenhouse conditions; type: functional; settings: 360 h, read-out: GI
[10] = tested on: Capsella bursa-pastoris; assay: Post-emergence herbicidal activity against Capsella bursa-pastoris assessed as plant growth inhibition at 75 g ai/ha; type: functional; settings: read-out: GI
Procedure, shortened: (§1)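 Compounds formulated as 100 g/L emulsifiable concentrates in DMF with Tween-80 as emulsifier, then diluted with water. Sprayed post-emergence onto pot-grown plants in a greenhouse, with broadleaf weeds at the 2-leaf stage and grasses at the 1-leaf stage. Clay soil with 1.6% organic matter and CEC 12.1 […]; relative humidity about 50%. Rate (g ai/ha) = active ingredient ÷ pot surface area. Untreated and DMF + Tween-80 solvent controls.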

[11] = tested on: Symphyotrichum subulatum; assay: Post-emergence herbicidal activity against Symphyotrichum subulatum assessed as plant growth inhibition at 75 g ai/ha; type: functional; settings: read-out: GI; procedure, shortened: as §1
[12] = tested on: Boehmeria nivea; assay: Post-emergence herbicidal activity against Boehmeria nivea assessed as plant growth inhibition at 75 g ai/ha; type: functional; settings: read-out: GI; procedure, shortened: as §1
[13] = tested on: Amaranthus spinosus; assay: Post-emergence herbicidal activity against Amaranthus spinosus assessed as plant growth inhibition at 75 g ai/ha; type: functional; settings: read-out: GI; procedure, shortened: as §1
[14] = tested on: Eleusine indica; assay: Post-emergence herbicidal activity against Eleusine indica assessed as plant growth inhibition at 75 g ai/ha; type: functional; settings: read-out: GI; procedure, shortened: as §1
[15] = tested on: Cerastium arvense; assay: Post-emergence herbicidal activity against Cerastium arvense assessed as plant growth inhibition at 75 g ai/ha; type: functional; settings: read-out: GI; procedure, shortened: as §1
[16] = tested on: Veronica polita; assay: Post-emergence herbicidal activity against Veronica polita assessed as plant growth inhibition at 75 g ai/ha; type: functional; settings: read-out: GI; procedure, shortened: as §1
[17] = tested on: Senna tora; assay: Post-emergence herbicidal activity against Senna tora assessed as plant growth inhibition at 75 g ai/ha; type: functional; settings: read-out: GI; procedure, shortened: as §1
[18] = tested on: Alkekengi officinarum; assay: Post-emergence herbicidal activity against Physalis alkekengi assessed as plant growth inhibition at 75 g ai/ha; type: functional; settings: read-out: GI; procedure, shortened: as §1
[19] = tested on: Phytolacca acinosa; assay: Post-emergence herbicidal activity against Raddix phytolaccae assessed as plant growth inhibition at 75 g ai/ha; type: functional; settings: read-out: GI; procedure, shortened: as §1
[20] = tested on: Ammannia baccifera; assay: Post-emergence herbicidal activity against Ammannia baccifera assessed as plant growth inhibition at 75 g ai/ha; type: functional; settings: read-out: GI; procedure, shortened: as §1
[21] = tested on: Ludwigia prostrata; assay: Post-emergence herbicidal activity against Ludwigia prostrata assessed as plant growth inhibition at 75 g ai/ha; type: functional; settings: read-out: GI; procedure, shortened: as §1
[22] = tested on: Commelina communis; assay: Post-emergence herbicidal activity against Commelina communis (Asiatic dayflower) assessed as plant growth inhibition at 75 g ai/ha; type: functional; settings: read-out: GI; procedure, shortened: as §1
[23] = tested on: Myosoton aquaticum; assay: Post-emergence herbicidal activity against Myosoton aquaticum assessed as plant growth inhibition at 75 g ai/ha; type: functional; settings: read-out: GI; procedure, shortened: as §1
[24] = tested on: Sonchus asper; assay: Post-emergence herbicidal activity against Sonchus asper assessed as plant growth inhibition at 75 g ai/ha; type: functional; settings: read-out: GI; procedure, shortened: as §1
[25] = tested on: Polygonum humifusum; assay: Post-emergence herbicidal activity against Polygonum humifusum assessed as plant growth inhibition at 75 g ai/ha; type: functional; settings: read-out: GI; procedure, shortened: as §1
[26] = tested on: Solanum nigrum; assay: Post-emergence herbicidal activity against Solanum nigrum (black nightshade) assessed as plant growth inhibition at 75 g ai/ha; type: functional; settings: read-out: GI; procedure, shortened: as §1
[27] = tested on: Chenopodium album; assay: Post-emergence herbicidal activity against Chenopodium album seedlings assessed as plant growth inhibition at 150 g ai/ha measured 15 days after compound treatment under greenhouse conditions; type: functional; settings: 360 h, read-out: GI
[28] = tested on: Amaranthus retroflexus; assay: Post emergence herbicidal activity against Amaranthus retroflexus seedlings assessed as plant growth inhibition at 75 g ai/ha measured 15 days after compound treatment under greenhouse conditions; type: functional; settings: 360 h, read-out: GI
[29] = tested on: Amaranthus retroflexus; assay: Post emergence herbicidal activity against Amaranthus retroflexus seedlings assessed as plant growth inhibition at 37.5 g ai/ha measured 15 days after compound treatment under greenhouse conditions; type: functional; settings: 360 h, read-out: GI
[30] = tested on: Amaranthus retroflexus; assay: Post emergence herbicidal activity against Amaranthus retroflexus seedlings assessed as plant growth inhibition at 150 g ai/ha measured 15 days after compound treatment under greenhouse conditions; type: functional; settings: 360 h, read-out: GI
[31] = tested on: Brassica juncea; assay: Post-emergence herbicidal activity against Brassica juncea seedlings assessed as plant growth inhibition at 75 g ai/ha measured 15 days after compound treatment under greenhouse conditions; type: functional; settings: 360 h, read-out: GI
[32] = tested on: Brassica juncea; assay: Post-emergence herbicidal activity against Brassica juncea seedlings assessed as plant growth inhibition at 37.5 g ai/ha measured 15 days after compound treatment under greenhouse conditions; type: functional; settings: 360 h, read-out: GI
[33] = tested on: Brassica juncea; assay: Post-emergence herbicidal activity against Brassica juncea seedlings assessed as plant growth inhibition at 150 g ai/ha measured 15 days after compound treatment under greenhouse conditions; type: functional; settings: 360 h, read-out: GI
[34] = tested on: Setaria faberi; assay: Post-emergence herbicidal activity against Setaria faberi (Giant Foxtail) seedlings assessed as plant growth inhibition at 75 g ai/ha measured 15 days after compound treatment under greenhouse conditions; type: functional; settings: 360 h, read-out: GI
[35] = tested on: Setaria faberi; assay: Post-emergence herbicidal activity against Setaria faberi (Giant Foxtail) seedlings assessed as plant growth inhibition at 37.5 g ai/ha measured 15 days after compound treatment under greenhouse conditions; type: functional; settings: 360 h, read-out: GI
[36] = tested on: Setaria faberi; assay: Post-emergence herbicidal activity against Setaria faberi (Giant Foxtail) seedlings assessed as plant growth inhibition at 150 g ai/ha measured 15 days after compound treatment under greenhouse conditions; type: functional; settings: 360 h, read-out: GI
[37] = tested on: Digitaria sanguinalis; assay: Post-emergence herbicidal activity against Digitaria sanguinalis (hairy crabgrass) seedlings assessed as plant growth inhibition at 75 g ai/ha measured 15 days after compound treatment under greenhouse conditions; type: functional; settings: 360 h, read-out: GI
[38] = tested on: Digitaria sanguinalis; assay: Post-emergence herbicidal activity against Digitaria sanguinalis (hairy crabgrass) seedlings assessed as plant growth inhibition at 37.5 g ai/ha measured 15 days after compound treatment under greenhouse conditions; type: functional; settings: 360 h, read-out: GI
[39] = tested on: Digitaria sanguinalis; assay: Post-emergence herbicidal activity against Digitaria sanguinalis (hairy crabgrass) seedlings assessed as plant growth inhibition at 150 g ai/ha measured 15 days after compound treatment under greenhouse conditions; type: functional; settings: 360 h, read-out: GI
[40] = tested on: Echinochloa crus-galli; assay: Post emergence herbicidal activity against Echinochloa crus-galli (barnyard grass) seedlings assessed as plant growth inhibition at 75 g ai/ha measured 15 days after compound treatment under greenhouse conditions; type: functional; settings: 360 h, read-out: GI
[41] = tested on: Echinochloa crus-galli; assay: Post emergence herbicidal activity against Echinochloa crus-galli (barnyard grass) seedlings assessed as plant growth inhibition at 37.5 g ai/ha measured 15 days after compound treatment under greenhouse conditions; type: functional; settings: 360 h, read-out: GI
[42] = tested on: Echinochloa crus-galli; assay: Post emergence herbicidal activity against Echinochloa crus-galli (barnyard grass) seedlings assessed as plant growth inhibition at 150 g ai/ha measured 15 days after compound treatment under greenhouse conditions; type: functional; settings: 360 h, read-out: GI
[43] = target: T1, Protoporphyrinogen oxidase, chloroplastic (Nicotiana tabacum, UniProt O24163); assay: Inhibition of Nicotiana tabacum (tobacco) recombinant PPO assessed as protoporphyrin IX formation at room temperature by fluorimetric assay
T1 sequence (O24163 whole entry): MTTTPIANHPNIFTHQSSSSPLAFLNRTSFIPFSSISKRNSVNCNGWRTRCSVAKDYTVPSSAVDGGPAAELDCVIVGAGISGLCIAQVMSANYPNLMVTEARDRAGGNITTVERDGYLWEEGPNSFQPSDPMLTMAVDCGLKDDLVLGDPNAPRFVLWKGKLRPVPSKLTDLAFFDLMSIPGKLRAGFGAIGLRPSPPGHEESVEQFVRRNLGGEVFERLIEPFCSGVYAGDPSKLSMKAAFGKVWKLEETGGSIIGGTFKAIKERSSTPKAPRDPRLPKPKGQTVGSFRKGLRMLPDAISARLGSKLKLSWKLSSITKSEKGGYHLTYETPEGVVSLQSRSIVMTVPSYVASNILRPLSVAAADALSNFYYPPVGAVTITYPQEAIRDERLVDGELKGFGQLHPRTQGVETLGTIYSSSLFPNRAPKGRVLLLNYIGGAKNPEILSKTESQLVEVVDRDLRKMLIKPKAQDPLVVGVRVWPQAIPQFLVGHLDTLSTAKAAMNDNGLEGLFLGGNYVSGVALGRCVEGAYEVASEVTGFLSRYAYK

CCOC(=O)C(C)Sc1nc2cc(-n3nc(C)n(C(F)F)c3=O)c(F)cc2s1 (stereo not drawn)
240 nM: Ki [43]
≥ 90%: inhibition of growth at 150 g/ha [27] | inhibition of growth at 150 g/ha [30] | inhibition of growth at 75 g/ha [31] | inhibition of growth at 37.5 g/ha [32] | inhibition of growth at 150 g/ha [33] | inhibition of growth at 75 g/ha [34] | inhibition of growth at 37.5 g/ha [35] | inhibition of growth at 150 g/ha [36] | inhibition of growth at 150 g/ha [39] | inhibition of growth at 150 g/ha [42]
100%: inhibition at 720 h [2] | inhibition of growth at 75 g/ha [10] | inhibition of growth at 75 g/ha [11] | inhibition of growth at 75 g/ha [12] | inhibition of growth at 75 g/ha [13] | inhibition of growth at 75 g/ha [14] | inhibition of growth at 75 g/ha [15] | inhibition of growth at 75 g/ha [16] | inhibition of growth at 75 g/ha [24] | inhibition of growth at 75 g/ha [25] | inhibition of growth at 75 g/ha [26]
30%: inhibition at 720 h [3]
> 90%: inhibition of growth at 75 g/ha [17] | inhibition of growth at 75 g/ha [18] | inhibition of growth at 75 g/ha [19] | inhibition of growth at 75 g/ha [20] | inhibition of growth at 75 g/ha [21] | inhibition of growth at 75 g/ha [22] | inhibition of growth at 75 g/ha [23]
70%: inhibition at 720 h [4]
0%: inhibition at 720 h [5] | inhibition at 720 h [7]
50%: inhibition at 720 h [6]
80%: inhibition at 720 h [1] | inhibition of growth at 75 g/ha [28] | inhibition of growth at 37.5 g/ha [29] | inhibition of growth at 75 g/ha [37] | inhibition of growth at 37.5 g/ha [38] | inhibition of growth at 75 g/ha [40] | inhibition of growth at 37.5 g/ha [41]
60%: inhibition of growth at 75 g/ha [8] | inhibition of growth at 37.5 g/ha [9]
